Bioassay records deposited in PubChem BioAssay by Johns Hopkins Ion Channel Center.
hERG rescue – hERG (human) protection from proarrhythmic block | CHO-hERG, FluxOR thallium flux, dofetilide IC70 present | 0.51% of 310,000 active | Q12809 | activation (rescue from dofetilide block), less the hit threshold, % at 10 µM;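 active = activation above the mean of controls blocked by dofetilide plus 5 SD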;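 note: thallium influx through hERG after potassium depolarization seen as dye fluorescence rise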
KCNQ1 pot – potentiates or activates the human KCNQ1 potassium channel; P51787; CHO-K1 KCNQ1, thallium flux FluxOR fluorescence; hits give high values; B-score at 10 µM; 0.35% of 310,000 active; AID 2648;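 active = fluorescence ratio B-score, a plate-corrected score, at least three library SD, with initial intensity B-score within 5 SD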
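System: CHO-K1 cells stably expressing KCNQ1 / Medium: assay buffer for compound exposure, DMSO matched across wells / Reagent: thallium- and potassium-containing depolarizing buffer / Compound: one concentration, matched DMSO / Incubation: 20 min compound pretreatment at room temperature / Measured by: kinetic FluxOR fluorescence, 10 s baseline plus 110 s post-stimulus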
KCNK3 block – human KCNK3 channel inhibition, primary screen; O14649; B-score at 10 µM; 0.84% of 340,000 active; CHO-KCNK3 thallium flux, FluxOR fluorescence; hits give low values;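 active = B-score under library mean minus 4 SD, starting fluorescence ratio at most library mean plus 5 SD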;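 note: more negative B-score means stronger inhibition of thallium flux through KCNK3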
KCNK9 inh – blocks the human KCNK9 two-pore domain potassium channel; B-score at 10 µM; Q9NPC2; 1.2% of 310,000 active; AID 488922; HEK293 KCNK9, FluxOR thallium flux fluorescence; hits give low values;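 active = ratio B-score over 3 SD below the library mean, with starting fluorescence within 5 SD of its mean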;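 note: negative B-score means less thallium flux so channel inhibition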
Target sequence (Q9NPC2 whole entry, looked up, the tested form may be a part): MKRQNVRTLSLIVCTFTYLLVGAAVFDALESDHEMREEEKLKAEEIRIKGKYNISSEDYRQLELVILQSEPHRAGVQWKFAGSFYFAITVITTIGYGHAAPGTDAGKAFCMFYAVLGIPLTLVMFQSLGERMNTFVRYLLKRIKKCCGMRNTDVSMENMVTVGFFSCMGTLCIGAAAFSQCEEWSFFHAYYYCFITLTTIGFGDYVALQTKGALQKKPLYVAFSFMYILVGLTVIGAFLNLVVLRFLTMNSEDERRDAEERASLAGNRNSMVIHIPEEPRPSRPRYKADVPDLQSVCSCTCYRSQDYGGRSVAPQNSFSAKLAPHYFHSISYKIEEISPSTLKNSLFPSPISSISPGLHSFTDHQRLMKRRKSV
KCNQ1 inh – human KCNQ1 channel inhibition; AID 2642; CHO-K1 KCNQ1, FluxOR thallium flux fluorescence; hits give high values; 1.3% of 310,000 active; B-score at 10 µM; P51787;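 active = compounds whose thallium flux B-score, printed positive for inhibition, exceeds three library SD while starting fluorescence stays within three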;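 note: channel opened by potassium depolarization with thallium stimulus after 20 min compound exposure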
Kir21 block – blocks the mouse Kir2.1 inward-rectifier potassium channel; P35561; HEK293-Kir2.1, FluxOR thallium flux fluorescence; hits give low values; B-score at 10 µM; 0.85% of 310,000 active;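 active = fluorescence ratio B-score at or below minus 3 SD of library scores, with starting-brightness B-score within 2 SD, cut at about -4.2 in these data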;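 note: channel flux triggered by added potassium and thallium sulfate stimulus; B-score of peak minus minimum fluorescence over baseline after thallium stimulus; more negative B-score means stronger Kir2.1 block with less thallium influx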
KCNK9 inh conf – confirmation of human KCNK9 potassium channel inhibitors; shares compounds with KCNK9 inh; 43% of 4,900 active; inhibition, % at 10 µM; HEK293 KCNK9 cells, FluxOR thallium flux fluorescence;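 active = thallium signal inhibited by more than 5 SD of the compound-free buffer control wells, on both duplicate plates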;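 note: 0% = assay buffer control wells without compound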
Kir2-1 spec – selectivity of KCNK9 modulators against mouse Kir2.1; inhibition, % at 10 µM; 4% of 4,900 active; shares compounds with KCNK9 inh; Kir2.1 cells, FluxOR thallium flux fluorescence;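 active = thallium signal drop more than 5 SD beyond the mean of the no-compound control wells, seen in both duplicate plates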;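 note: signal is fluorescence rise after thallium addition divided by baseline fluorescence; plate controls were assay buffer only for no effect and full block by chlorpromazine control for full effect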
HEK293 Tl ctr – second check of KCNK9 modulator effects in non-induced HEK293 cells; inhibition, % at 10 µM; 40% of 4,900 active; FluxOR thallium flux; shares compounds with KCNK9 inh;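 active = thallium signal drop beyond 5 SD of the untreated control mean, on both duplicate plates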;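 note: plate controls were buffer only IC0 wells for no effect and SID17386958 at its maximal inhibitory level for full effect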
KCNK3 inh conf – confirmation of human KCNK3 two-pore domain potassium channel inhibitors; CHO-KCNK3 thallium flux, FluxOR fluorescence; 0% buffer, 100% carvedilol maximal block; shares compounds with KCNK3 block; AID 651638; 99% of 2,400 active; ratio percent of control, % at 10 µM;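 active = ratio percent of control, averaged over triplicates, above buffer control mean plus 5 SD, cut at about 64% in these data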;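 note: ratio is the fluorescence rise from min to max over baseline after thallium stimulus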
KCNK3 noninduced – counter-screen for KCNK3 inhibitors: effect in non-induced cells; 40% of 2,400 active; shares compounds with KCNK3 block; non-induced KCNK3 parental cells, FluxOR thallium flux; hits give low values; thallium flux ratio (lower = more inhibition) at 10 µM;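 active = thallium flux ratio, averaged over three wells, more than 5 SD below the buffer control mean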;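 note: host cells are CHO cells without KCNK3 induction; ratio is peak minus trough fluorescence over baseline then normalized to buffer controls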
Starred values were filed as active, the others as inactive; i = inactive; nt = not tested or not shown. This is a sample that favours compounds with a hit; in the whole collection about 3.8% have one here.

SMILES	hERG rescue	KCNQ1 pot	KCNK3 block	KCNK9 inh	KCNQ1 inh	Kir21 block	KCNK9 inh conf	Kir2-1 spec	HEK293 Tl ctr	KCNK3 inh conf	KCNK3 noninduced
CCN(C(=O)CN1C(=O)COc2ccc(S(=O)(=O)N3CCCCCC3)cc21)c1cccc(C)c1	-11	i	-8.8*	-12*	i	-0.73	44%*	i	24%*	120*	i
CCn1c2ccc(C)cc2c2nnc(SCCN3CCCCC3)nc21	-8	i	i	i	i	-2.1	nt	nt	nt	nt	nt
NS(=O)(=O)c1ccc(NC(=S)N2CCN(C(=O)C3CCCO3)CC2)cc1 (configuration not stated)	-4	i	i	i	i	0.57	nt	nt	nt	nt	nt
O=C(C1CC1)N(Cc1ccco1)c1nc(-c2ccccc2)cs1	-10	i	-9.6*	-12*	i	-1.3	30%*	i	49%*	109*	i
Cc1cc(Nc2ccc(Cl)cc2)n(-c2cccc(Cl)c2)n1	-14	i	-9*	-8.2*	i	0.12	50%*	i	32%*	149*	0.15*
O=C(NCC1CCCO1)c1c(O)c2ccccc2[nH]c1=O (configuration not stated)	-10	i	i	i	i	1.3	nt	nt	nt	nt	nt
O=C(/C=C/c1ccccc1Br)c1ccc2c(c1)OCO2	-11	i	i	i	i	0	nt	nt	nt	nt	nt
COc1cc2nc(SCc3c(C)noc3C)n(CCC3=CCCCC3)c(=O)c2cc1OC	-6	i	-10*	-14*	i	0.25	28%*	32%*	32%*	125*	0.14*
O=C(N/N=C/c1ccc(N2CCOCC2)cc1)c1ccccc1OCCOc1ccccc1	-7	i	-11*	-12*	7*	1.6	30%*	i	26%*	101*	i
Cc1ccc(CSc2nc3ccccc3c(=O)n2Cc2ccco2)cc1	-9	i	-8.9*	-18*	i	0.01	80%*	i	45%*	115*	0.16*
COc1ccc(-c2nc3ccccn3c2NCc2ccc3c(c2)OCO3)cc1	-23	i	-9.7*	-9.6*	i	-1.9	48%*	i	i	110*	i
CN(C)c1ccc(C(=O)Nc2ccc(S(=O)(=O)NC3=NCCCCC3)cc2)cc1	-8	i	i	i	i	-0.07	nt	nt	nt	nt	nt
Cc1cccc2cc(CN(Cc3cccs3)Cc3nnnn3Cc3ccccc3)c(=O)[nH]c12	-3	i	-11*	-13*	i	0	29%*	i	28%*	88*	i
O=C(NCCn1cc(SCc2ccc(F)cc2)c2ccccc21)c1c(F)cccc1F	-9	i	-9.9*	-14*	i	-0.45	60%*	i	31%*	94*	i
COc1ccc(-c2cc(=O)[nH]c(=S)[nH]2)cc1	-8	i	i	i	i	-0.06	nt	nt	nt	nt	nt
CC1=C(Nc2ccc(C(=O)O)cc2)C(=O)c2ccccc2C1=O	1	i	i	i	i	-0.82	nt	nt	nt	nt	nt
COc1ccccc1NC(=S)NC(=O)CCCOc1ccc(Cl)cc1Cl	-2	i	-10*	-23*	i	-0.85	58%*	i	30%*	117*	i
O=c1cc(CN2CCN(Cc3ccccc3)CC2)c2cc3c(cc2o1)CCC3	-9	i	i	i	i	-0.02	i	i	i	nt	nt
CCc1ccc(-c2cc(C)no2)cc1S(=O)(=O)N1CCC(C)CC1	-11	i	-10*	-9.3*	i	0.13	i	i	46%*	102*	i
CCCOc1ccccc1Cn1c(=O)oc2ccc(C)cc21	-18	16*	-8.7*	-10*	i	-1	52%*	i	46%*	115*	i
COc1ccc(-c2cc3ccccc3nc2N)cc1OC	-4	i	i	i	i	-0.05	nt	nt	nt	nt	nt
Cc1cc(/C=N/NC(=O)c2cccs2)c(C)n1-c1ccccc1	-10	i	-10*	-10*	i	1.1	43%*	i	i	118*	0.14*
CCOc1ccccc1N1CCN(S(=O)(=O)c2ccc(Cl)s2)CC1	-7	i	i	i	i	0.92	i	i	i	nt	nt
C=CCn1c(C)nnc1SCC(=O)Nc1nc(C)c(C(=O)N(C)C)s1	1	i	i	i	i	1.1	nt	nt	nt	nt	nt
COc1ccccc1OCC(=O)Nc1cccc(-c2nc3ccccc3o2)c1	-3	i	i	-12*	i	-0.9	45%*	i	i	114*	i
SMILES	hERG rescue	KCNQ1 pot	KCNK3 block	KCNK9 inh	KCNQ1 inh	Kir21 block	KCNK9 inh conf	Kir2-1 spec	HEK293 Tl ctr	KCNK3 inh conf	KCNK3 noninduced
COc1ccc(OC(C)C(=O)N(C)Cc2nc(-c3cccc(C)c3)no2)cc1 (configuration not stated)	-12	i	i	i	i	-1.3	i	i	i	nt	nt
C#CCN(Cc1ccco1)C(=O)c1cc(COc2ccc(F)cc2Cl)on1	-7	i	-11*	-9.3*	i	-0.03	i	i	34%*	115*	0.15*
COC(=O)c1cc(CN2CCN(c3ccccc3)CC2)ccc1O	-3	i	i	i	i	-0.45	i	i	i	nt	nt
CCc1ccc2c(CSc3nnnn3C)cc(=O)oc2c1	-11	i	i	i	i	0.34	nt	nt	nt	nt	nt
COc1ccc(-n2ncc3c(N(C)C4CCCCC4)ncnc32)cc1	-7	i	i	i	i	1.5	nt	nt	nt	nt	nt
CC1CN(c2sc(S(C)(=O)=O)nc2S(=O)(=O)c2ccc(Cl)cc2)CC(C)O1 (configuration not stated)	-5	i	i	i	i	0.49	nt	nt	nt	nt	nt
Oc1ccc2ccccc2c1C=NCc1ccccc1	-3	i	i	i	i	0.06	i	i	i	nt	nt
CC1(C)Cc2cccc(C(=O)Nc3ccc(Cl)cc3)c2O1	-10	i	-12*	-11*	i	0.99	46%*	i	i	89*	0.16*
O=C(CN1CCc2ccccc21)NCc1ccccc1Cl	-7	i	i	i	i	0.67	i	i	i	nt	nt
